The text below walks through data of ChEMBL document CHEMBL1128214, “Structure-based design of sulfonamide-substituted non-peptidic HIV protease inhibitors” (J Med Chem, 1995).

Series [1] deals with Human immunodeficiency virus type 1 protease (Human immunodeficiency virus 1, UniProt Q72874). The experiment in a line: Inhibitory activity against HIV-1 protease.
The subject of series [2] is Human immunodeficiency virus 1. Description: Antiviral potency of compound determined against human immunodeficiency virus type 1. Type of series: functional, organism-based. Put shortly:
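Antiviral activity measured in MT4 cells acutely infected with HIV-1 IIIB; potency reported as IC50.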

The nature of series [3]: Time of maximum concentration was determined in an aqueous sodium hydroxide solution adjusted to pH 10 at 10 mg/kg dosage administered perorally in dog. Type of series: ADME, organism-based, Canis lupus familiaris. Set-up: dose 10 mg/kg, route oral. Particulars: in vivo, po. Put shortly:
(§1)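 Single oral dose given as an aqueous sodium hydroxide solution adjusted to pH 10. Plasma concentrations were followed over time. Cmax, tmax and bioavailability (F) were calculated from the time-course data by noncompartmental analysis. Values are mean ± SD.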

A short description of series [4]: The total body administered intravenously in dog. It counts as ADME, organism-based, Canis lupus familiaris. Particulars: in vivo, iv, read-out: Vss. Put shortly:
(§2)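 Plasma concentration–time data were analysed by noncompartmental methods. The […] (β) and half-life were estimated, and total body clearance and steady-state volume of distribution were calculated. Values are mean ± SD.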

Series [5] is described as follows: The steady-state volume of distribution was determined in an aqueous sodium hydroxide solution adjusted to pH 10 at 2.5 mg/kg administered intravenously dosage in rats. It counts as ADME, organism-based. Set-up: dose 2.5 mg/kg, route intravenous. To be noted: rat, in vivo, iv, read-out: Vss. Put shortly: as §2
Series [6] in a line: Maximum concentration was determined in an aqueous sodium hydroxide solution adjusted to pH 10 at 10 mg/kg dosage administered perorally in dog. Details: dose 10 mg/kg, route oral. To be noted: in vivo, po. Type of series: ADME, organism-based, Canis lupus familiaris. Put shortly: as §1
The nature of series [7]: Bioavailability (F) was determined in an aqueous sodium hydroxide solution adjusted to pH 10 at 5 mg/kg dosage administered perorally in rats. It counts as ADME, organism-based. Particulars: eutheria, in vivo, po. Put shortly:
as §1

Series [8] can be described thus: The half life time estimated was determined in an aqueous sodium hydroxide solution adjusted to pH 10 at 2.5 mg/kg dosage administered intravenously in rats. It counts as ADME, organism-based. Details: dose 2.5 mg/kg, route intravenous. To be noted: rat, in vivo, iv. Put shortly: as §2
Series [9] in a line: The half life time estimated was determined in an aqueous sodium hydroxide solution adjusted to pH 10 at 5 mg/kg dosage administered intravenously in dog. Type of series: ADME, organism-based. Details: dose 5 mg/kg, route intravenous. To be noted: in vivo, iv. Put shortly:
as §2

A short description of series [10]: Time of maximum concentration was determined in an aqueous sodium hydroxide solution adjusted to pH 10 at 5 mg/kg dosage administered perorally in rats. Type of series: ADME, organism-based. Details: dose 5 mg/kg, route oral. Particulars: rat, in vivo, po. Put shortly:
as §1

A short description of series [11]: Bioavailability (F) was determined in an aqueous sodium hydroxide solution adjusted to pH 10 at 10 mg/kg dosage administered perorally in dog. It counts as ADME, organism-based. To be noted: eutheria, in vivo, po. Put shortly: as §1
Series [12] in a line: Maximum concentration was determined in an aqueous sodium hydroxide solution adjusted to pH 10 at 5 mg/kg dosage administered perorally in rats. Type of series: ADME, organism-based. Set-up: dose 5 mg/kg, route oral. Particulars: rat, in vivo, po. Put shortly: as §1

A value given as a limit tells only on which side of the number the result lay.

Usually Ki stands for the equilibrium dissociation constant of an inhibitor or competing ligand from its target. The low end stands for tighter binding, the high end for weaker binding. Usually IC50 stands for the point on the concentration scale where inhibition reaches its midpoint. Lower therefore signals higher potency. Turning to `Cc1ccccc1S(=O)(=O)Nc1cccc(C(c2c(O)c3c(oc2=O)CCCCCC3)C2CC2)c1` (stereo not drawn), the Ki in series [1] was 0.009 µM. For the same compound, in series [2], the IC50 was > 10 µM.
As usually defined, the Tmax is the time at which the peak concentration occurs. What is called Cmax is the peak of the concentration-time curve. The bioavailability is the share of a dose that reaches the circulation, judged against a reference dose that is usually intravenous. Read a high bioavailability as good availability. Broadly, the half-life is how long it takes for the measured level to halve. Regarding `N#Cc1ccc(S(=O)(=O)Nc2cccc(C(c3c(O)c4c(oc3=O)CCCCCC4)C3CC3)c2)cc1` (stereo not drawn), the Tmax in [3] and in series [10] was 1 h each time. Besides, in series [2], inhibition was half-maximal at 1.5 µM (IC50). Moreover, the Vd is 0.084 L/kg in [4] and 0.11 L/kg in [5]. Further, the Cmax in series [6] is 156 µM; in series [12] it was 24.2 µM. The figures for the bioavailability in [7] and in [11] were 41.9% and 76.7%, respectively. The values for the half-life in series [8] and in series [9] were 3 h and 6.3 h, respectively.
As to `Cc1ccc(S(=O)(=O)Nc2cccc(C(c3c(O)c4c(oc3=O)CCCCCC4)C3CC3)c2)cc1` (stereo not drawn), in series [1], the affinity corresponds to a Ki of 0.003 µM. 3.6 µM corresponded to half-maximal inhibition in series [2] (IC50).
`O=c1c2c(oc(O)c1C(c1cccc(NS(=O)(=O)c3ccccc3)c1)C1CC1)CCCCCC2` (stereo not drawn) had an IC50 in series [2] of 5 µM.
In the case of `Cc1cccc(S(=O)(=O)Nc2cccc(C(c3c(O)c4c(oc3=O)CCCCCC4)C3CC3)c2)c1` (stereo not drawn), the Ki in series [1] was 0.005 µM. The compound further had an IC50 in series [2] of 4 µM.
